ChEMBL document CHEMBL4052623, “Synthesis and antiproteasomal activity of novel O-benzyl salicylamide-based inhibitors built from leucine and phenylalanine” (Eur J Med Chem, 2017)

What was measured:
K562 = test: Antiproliferative activity against human K562 cells after 72 hrs by calcein AM staining based fluorescence assay; format: functional; conditions: K562, 72 h
Method in brief: (§1)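 Cells treated with three-fold compound dilutions in triplicate for 72 h. Calcein AM added afterwards and live-cell fluorescence read at 485/538 nm (ex/em). GI50, the concentration lethal to 50% of tumour cells, calculated from dose-response curves.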

U-266 = test: Antiproliferative activity against human U266 cells after 72 hrs by calcein AM staining based fluorescence assay; format: functional; conditions: U-266, 72 h; method in brief: as §1
CCRF-CEM = test: Antiproliferative activity against human CEM cells after 72 hrs by calcein AM staining based fluorescence assay; format: functional; method in brief: as §1
[1] = target: T1, Proteasome component C5 (Homo sapiens) (UniProt P20618); test: Inhibition of caspase like activity of 26S proteasome beta 1 subunit in human U266 cells assessed as residual activity using […] as substrate at 10 uM preincubated for 1 hr followed by substrate addition and measured after 4 hrs by fluorescence assay relative to control; format: cell-based
T1 sequence (whole entry): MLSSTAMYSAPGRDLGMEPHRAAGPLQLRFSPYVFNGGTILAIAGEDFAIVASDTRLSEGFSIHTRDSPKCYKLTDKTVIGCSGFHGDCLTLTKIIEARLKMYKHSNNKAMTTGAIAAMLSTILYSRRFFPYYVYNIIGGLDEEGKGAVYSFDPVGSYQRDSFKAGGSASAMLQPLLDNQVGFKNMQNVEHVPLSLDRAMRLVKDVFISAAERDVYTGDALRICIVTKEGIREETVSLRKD

[2] = target: Proteasome Macropain subunit (Homo sapiens) (UniProt P49721); test: Inhibition of trypsin like activity of 26S proteasome beta 2 subunit in human U266 cells assessed as residual activity using […] as substrate at 10 uM preincubated for 1 hr followed by substrate addition and measured after 4 hrs by fluorescence assay relative to control; format: cell-based
[3] = target: T2, Proteasome Macropain subunit MB1 (Homo sapiens, UniProt P28074); test: Inhibition of chymotrypsin-like activity of 26S proteasome beta 5 subunit in human U266 cells using Suc-LLVY-aminoluciferin as substrate after 1 hr by Proteosome-Glo luminescence assay; format: cell-based
T2 sequence (P28074 whole entry): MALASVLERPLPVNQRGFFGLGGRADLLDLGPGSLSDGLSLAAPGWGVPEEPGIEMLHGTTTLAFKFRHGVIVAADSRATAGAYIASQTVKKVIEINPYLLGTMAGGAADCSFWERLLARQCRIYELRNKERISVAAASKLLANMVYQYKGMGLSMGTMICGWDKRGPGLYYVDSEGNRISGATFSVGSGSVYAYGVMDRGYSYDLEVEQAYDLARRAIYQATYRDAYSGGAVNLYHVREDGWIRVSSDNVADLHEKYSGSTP
Method in brief: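 U266 multiple myeloma cells plated at 20,000 cells/well and exposed to varying compound concentrations for 1 h at 37 °C, in duplicate. 26S proteasome activity measured immediately as luciferase-coupled hydrolysis of the β5 substrate Suc-LLVY-aminoluciferin (Proteasome-Glo), read by luminescence. Activity normalised to untreated cells; IC50 derived from dose-response curves.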

[4] = target: T3, Proteasome Macropain subunit MB1 (Homo sapiens) (UniProt P28074); test: Inhibition of chymotrypsin like activity of 26S proteasome beta 5 subunit in human U266 cells assessed as residual activity using N-Suc-LLVY-AMC as substrate at 10 uM preincubated for 1 hr followed by substrate addition and measured after 4 hrs by fluorescence assay relative to control; format: cell-based
T3 sequence (whole entry): T2 sequence (P28074 whole entry)

Chain of Proteasome Macropain subunit (Homo sapiens) (P49721 whole entry): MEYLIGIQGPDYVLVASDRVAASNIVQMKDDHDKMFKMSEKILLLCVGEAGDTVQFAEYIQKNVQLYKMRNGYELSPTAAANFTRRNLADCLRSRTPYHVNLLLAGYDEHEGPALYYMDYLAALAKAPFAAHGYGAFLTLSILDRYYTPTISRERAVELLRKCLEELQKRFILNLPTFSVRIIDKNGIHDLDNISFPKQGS

| Structure (SMILES) | GI50 (K562) [µM] | GI50 (U-266) [µM] | GI50 (CCRF-CEM) [µM] | Activity [1] [%] | Activity [2] [%] | IC50 [3] [µM] | Activity [4] [%] |
| --- | --- | --- | --- | --- | --- | --- | --- |
| CC(C)C[C@H](NC(=O)c1cc(Cl)ccc1O)C(=O)N[C@H](C=O)Cc1ccccc1 | 57.9 | 64.9 | 27.7 | > 100 | 81 | > 1 | > 100 |
| COC(=O)[C@H](CC(C)C)NC(=O)[C@H](Cc1ccccc1)NC(=O)[C@H](CC(C)C)NC(=O)c1cc(Cl)ccc1OCc1ccccc1 | 58.5 | 83.7 | 48.5 | – | – | – | – |
| COC(=O)[C@@H](CC(C)C)NC(=O)[C@H](Cc1ccccc1)NC(=O)[C@H](CC(C)C)NC(=O)c1cc(Cl)ccc1OCc1ccccc1 | > 100 | 88.5 | 68.2 | – | – | – | – |
| CC(C)C[C@H](NC(=O)c1cc(Cl)ccc1OCc1ccccc1)C(=O)N[C@@H](CC(C)C)C(=O)N[C@@H](C=O)CC(C)C | 0.98 | 0.38 | 0.58 | 35.5 | 74.3 | 0.182 | 18 |
| CON(C)C(=O)[C@@H](CC(C)C)NC(=O)[C@H](Cc1ccccc1)NC(=O)[C@H](CC(C)C)NC(=O)c1cc(Cl)ccc1OCc1ccccc1 | 28.9 | 22.6 | 17.6 | – | – | – | – |
| CON(C)C(=O)[C@H](Cc1ccccc1)NC(=O)[C@H](CC(C)C)NC(=O)[C@H](CC(C)C)NC(=O)c1cc(Cl)ccc1OCc1ccccc1 | 44.2 | 47.2 | 15.1 | – | – | – | – |
| CON(C)C(=O)[C@H](Cc1ccccc1)NC(=O)[C@H](CC(C)C)NC(=O)c1cc(Cl)ccc1O | 93.6 | 79.2 | 48.2 | – | – | – | – |
| CON(C)C(=O)[C@H](CC(C)C)NC(=O)[C@H](CC(C)C)NC(=O)c1cc(Cl)ccc1OCc1ccccc1 | 33.2 | 35.2 | 22.2 | – | – | – | – |
| COC(=O)[C@@H](CC(C)C)NC(=O)[C@H](CC(C)C)NC(=O)[C@H](CC(C)C)NC(=O)c1cc(Cl)ccc1OCc1ccccc1 | > 100 | 82 | 51 | – | – | – | – |
| CON(C)C(=O)[C@H](Cc1ccccc1)NC(=O)[C@H](Cc1ccccc1)NC(=O)c1cc(Cl)ccc1OCc1ccccc1 | 29.6 | 72.1 | 28.6 | – | – | – | – |
| CC(C)C[C@@H](C=O)NC(=O)[C@H](CC(C)C)NC(=O)[C@H](CC(C)C)NC(=O)c1cc(Cl)ccc1OCc1ccccc1 | 0.76 | 0.2 | 0.41 | 34.6 | 54.2 | 0.057 | 11.8 |
| O=C[C@H](Cc1ccccc1)NC(=O)[C@H](Cc1ccccc1)NC(=O)c1cc(Cl)ccc1OCc1ccccc1 | 27.1 | 21.7 | 15.5 | 71.5 | 78.4 | > 1 | 97.3 |
| CON(C)C(=O)[C@H](Cc1ccccc1)NC(=O)c1cc(Cl)ccc1OCc1ccccc1 | 50.9 | 92.3 | 65.2 | – | – | – | – |
| CON(C)C(=O)[C@H](CC(C)C)NC(=O)[C@H](Cc1ccccc1)NC(=O)c1cc(Cl)ccc1O | 90.9 | 71.6 | 64.1 | – | – | – | – |
| CON(C)C(=O)[C@H](CC(C)C)NC(=O)c1cc(Cl)ccc1O | > 100 | > 100 | 58.6 | – | – | – | – |
| COC(=O)[C@H](CC(C)C)NC(=O)[C@H](CC(C)C)NC(=O)[C@H](CC(C)C)NC(=O)c1cc(Cl)ccc1OCc1ccccc1 | 87.5 | 84.9 | 48.4 | – | – | – | – |

| Structure (SMILES) | GI50 (K562) [µM] | GI50 (U-266) [µM] | GI50 (CCRF-CEM) [µM] | Activity [1] [%] | Activity [2] [%] | IC50 [3] [µM] | Activity [4] [%] |
| --- | --- | --- | --- | --- | --- | --- | --- |
| CON(C)C(=O)[C@H](CC(C)C)NC(=O)[C@H](Cc1ccccc1)NC(=O)[C@H](CC(C)C)NC(=O)c1cc(Cl)ccc1OCc1ccccc1 | 16.4 | 48.6 | 19 | – | – | – | – |
| CON(C)C(=O)[C@H](Cc1ccccc1)NC(=O)[C@H](Cc1ccccc1)NC(=O)[C@H](CC(C)C)NC(=O)c1cc(Cl)ccc1O | 22.2 | 23.1 | 16.3 | – | – | – | – |
| CON(C)C(=O)[C@H](CC(C)C)NC(=O)c1cc(Cl)ccc1OCc1ccccc1 | 42.7 | 54.1 | 45.2 | – | – | – | – |
| CON(C)C(=O)[C@H](Cc1ccccc1)NC(=O)c1cc(Cl)ccc1O | 99.1 | 72.4 | 55.5 | – | – | – | – |
| CC(C)C[C@@H](CO)NC(=O)[C@H](Cc1ccccc1)NC(=O)[C@H](CC(C)C)NC(=O)c1cc(Cl)ccc1O | 22.4 | 11.8 | 8.45 | – | – | – | – |
| CC(C)C[C@H](NC(=O)c1cc(Cl)ccc1O)C(=O)N[C@@H](Cc1ccccc1)C(=O)N[C@H](CO)Cc1ccccc1 | 27.3 | 18.9 | 10.8 | – | – | – | – |
| COC(=O)[C@H](Cc1ccccc1)NC(=O)[C@H](Cc1ccccc1)NC(=O)[C@H](CC(C)C)NC(=O)c1cc(Cl)ccc1OCc1ccccc1 | 72 | 82.1 | 48 | – | – | – | – |
| CON(C)C(=O)C(Cc1ccccc1)NC(=O)[C@H](Cc1ccccc1)NC(=O)c1cc(Cl)ccc1O (some centres not stated) | 79.5 | 68.7 | 54.2 | – | – | – | – |
| CON(C)C(=O)[C@@H](CC(C)C)NC(=O)[C@H](Cc1ccccc1)NC(=O)c1cc(Cl)ccc1OCc1ccccc1 | 25.8 | 67.4 | 32.2 | – | – | – | – |
| CON(C)C(=O)[C@H](Cc1ccccc1)NC(=O)[C@H](Cc1ccccc1)NC(=O)[C@H](CC(C)C)NC(=O)c1cc(Cl)ccc1OCc1ccccc1 | 34.7 | 56.3 | 35.7 | – | – | – | – |
| CON(C)C(=O)[C@H](Cc1ccccc1)NC(=O)[C@H](CC(C)C)NC(=O)c1cc(Cl)ccc1OCc1ccccc1 | 22.5 | 81.9 | 19.5 | – | – | – | – |
| CON(C)C(=O)[C@H](CC(C)C)NC(=O)[C@H](CC(C)C)NC(=O)c1cc(Cl)ccc1O | 98.1 | 69 | 63 | – | – | – | – |
| CON(C)C(=O)[C@H](CC(C)C)NC(=O)[C@H](CC(C)C)NC(=O)[C@H](CC(C)C)NC(=O)c1cc(Cl)ccc1OCc1ccccc1 | 55.6 | 55.2 | 30.6 | – | – | – | – |
| CON(C)C(=O)[C@@H](CC(C)C)NC(=O)[C@H](CC(C)C)NC(=O)[C@H](CC(C)C)NC(=O)c1cc(Cl)ccc1OCc1ccccc1 | 34 | 23.7 | 11.5 | – | – | – | – |
| CON(C)C(=O)[C@H](CC(C)C)NC(=O)[C@H](Cc1ccccc1)NC(=O)[C@H](CC(C)C)NC(=O)c1cc(Cl)ccc1O | 30.9 | 32.8 | 17.2 | – | – | – | – |
| COC(=O)[C@H](Cc1ccccc1)NC(=O)[C@H](CC(C)C)NC(=O)[C@H](CC(C)C)NC(=O)c1cc(Cl)ccc1OCc1ccccc1 | 70.3 | 72.2 | 31.4 | – | – | – | – |
